{"data": "Results gathered from unrelated publications", "target": "Receptor tyrosine-protein kinase erbB-2 (ERBB2, Homo sapiens, UniProt P04626)", "note": "Each line is one published result; the experiments were not run side by side."}
{"Structure (SMILES)": "N#CC1(c2ccccn2)CCN(Cc2cc(C(=O)O)c(=O)n3ccccc23)CC1", "test": "cell-free assay, competition with immobilised ligand", "conditions": "1 µM", "quantity": "remaining binding", "value": "96%"}
{"Structure (SMILES)": "Nc1ncc(-c2nc(N3CCOCC3)nc(N3CCOCC3)n2)c(C(F)F)n1", "test": "binding, competition with immobilised ligand", "conditions": "10 µM", "quantity": "remaining binding", "value": "65%"}
{"Structure (SMILES)": "C[C@H](C(=O)N[C@H]1COc2ccccc2[C@@H]1S(C)(=O)=O)c1ccc(F)cc1", "test": "enzyme activity, inhibitor", "conditions": "10 µM", "quantity": "inhibition", "value": "0%"}
{"Structure (SMILES)": "C#Cc1n[nH]c2c(-c3cn([C@@H](C)c4ccccn4)c(=O)[nH]c3=O)cc(F)cc12", "test": "enzyme activity, inhibitor", "conditions": "0.1 µM", "quantity": "inhibition", "value": "-0.7%"}
{"Structure (SMILES)": "CC(C)(C)c1cc(C=C(C#N)C#N)cc(Br)c1O", "test": "enzyme activity, inhibitor", "conditions": "0.5 µM", "quantity": "remaining activity", "value": "95.7%"}
{"Structure (SMILES)": "c1ccc(C(NCCNC(c2ccccc2)c2ccccc2)c2ccccc2)cc1", "test": "enzyme activity, inhibitor", "conditions": "10 µM", "quantity": "inhibition", "value": "-7%"}
{"Structure (SMILES)": "O=c1[nH]c2ccccc2n1C1CCN(Cc2ccc(-c3[nH]c4cc5ncnc5cc4nc3-c3ccccc3)cc2)CC1", "test": "cell-free assay", "conditions": "0.5 µM", "quantity": "remaining signal", "value": "88.9%"}
{"Structure (SMILES)": "C#Cc1n[nH]c2c(-c3cn([C@@H](C)c4ccccc4)c(=O)[nH]c3=O)cc(F)cc12", "test": "enzyme activity, inhibitor", "conditions": "0.1 µM", "quantity": "inhibition", "value": "-8.5%"}
{"Structure (SMILES)": "Cc1nn(C)cc1-c1nc2c(N3CCN(Cc4ccc(Cl)cc4)CC3)c(Cl)cnc2[nH]1", "test": "binding, competition with immobilised ligand", "conditions": "1 µM", "quantity": "remaining binding", "value": "70%"}
{"Structure (SMILES)": "COc1cc(Nc2ncc(F)c(Nc3ccc4c(n3)NC(=O)C(C)(C)O4)n2)cc(OC)c1OC", "test": "binding, competition with immobilised ligand", "conditions": "10 µM", "quantity": "inhibition", "value": "70%"}
{"Structure (SMILES)": "Cn1cc(-c2cc(F)cc(N3CCn4c(cc5c4CCCC5)C3=O)c2CO)cc(Nc2ccc(N3CCN(C4COC4)CC3)cn2)c1=O", "test": "enzyme activity, inhibitor", "conditions": "0.1 µM", "quantity": "inhibition", "value": "7%"}
{"Structure (SMILES)": "Cn1cncc1[C@@](O)(COc1ccc(C#N)cc1-c1ccc(OC(F)(F)F)cc1)c1ccc(C#N)cc1", "test": "cell-free assay, competition with immobilised ligand", "conditions": "1 µM", "quantity": "remaining binding", "value": "94%"}
{"Structure (SMILES)": "COc1ncccc1-c1cnn2ccc(N3CCN(C(=O)OC(C)C)CC3)nc12", "test": "binding, competition with immobilised ligand", "conditions": "1 µM", "quantity": "remaining binding", "value": "92%"}
{"Structure (SMILES)": "Cn1cc(-c2cccc(N3CCc4c(sc5c4CC(C)(C)C5)C3=O)c2CO)cc(Nc2ccncn2)c1=O", "test": "enzyme activity, inhibitor", "conditions": "1 µM", "quantity": "inhibition", "value": "54%"}
